Data set [1] deals with Long-chain fatty acid transport protein 1 (Mus musculus, UniProt Q60714). The experiment in a line: Inhibition of mouse FLAG-tagged FATP1-mediated [1-14C] oleic acid conversion to [1-14C] oleoyl-CoA after 20 mins by scintillation counting analysis. In short, it runs like this:
(§1)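 Purified FLAG-tagged human or mouse FATP1 run in a cell-free acyl-CoA synthetase assay. Protein incubated with 10 µM [1-14C]oleic acid, 0.5 mM ATP, 0.5 mM CoA, 5 mM MgCl2, 30 mM NaCl, 0.05% Triton X-100 and 2 mM DTT in 100 mM Tris-HCl pH 7.4 for 20 min at 37 °C. Free oleate removed by heptane washes. Aqueous-phase radioactivity counted by scintillation. FLAG-luciferase background subtracted. IC50 is the mean of n ≥ 2.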

Data set [2] addresses Long-chain fatty acid transport protein 1 (Homo sapiens, UniProt Q6PCB7). The experiment in a line: Inhibition of human FLAG-tagged FATP1-mediated [1-14C] oleic acid conversion to [1-14C] oleoyl-CoA after 20 mins by scintillation counting analysis. The method in brief: as §1
Data set [3] is described as follows: Metabolic stability in mouse liver microsomes assessed as compound remaining after 0.5 hr. It counts as ADME, Microsome. To be noted: read-out: Stability. In short, it runs like this: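 Test compound incubated 0.5 h with mouse liver microsomes. Result given as percent of parent remaining.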
Background: Liver microsomes are vesicles of endoplasmic reticulum, rich in cytochrome P450 enzymes.

Data set [4] in a line: 1-Octanol-phosphate buffered saline distribution coefficient, log D of the compound at pH 7.4. It counts as physicochemical. The method in brief: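 logD measured by partitioning between 1-octanol and phosphate-buffered saline, pH 7.4.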

This note sets out measurements from ChEMBL document CHEMBL2375259, “Arylpiperazines as fatty acid transport protein 1 (FATP1) inhibitors with improved potency and pharmacokinetic properties” (Bioorg Med Chem Lett, 2013).

Chain of Long-chain fatty acid transport protein 1 (Homo sapiens, UniProt Q6PCB7) (Q6PCB7 whole entry): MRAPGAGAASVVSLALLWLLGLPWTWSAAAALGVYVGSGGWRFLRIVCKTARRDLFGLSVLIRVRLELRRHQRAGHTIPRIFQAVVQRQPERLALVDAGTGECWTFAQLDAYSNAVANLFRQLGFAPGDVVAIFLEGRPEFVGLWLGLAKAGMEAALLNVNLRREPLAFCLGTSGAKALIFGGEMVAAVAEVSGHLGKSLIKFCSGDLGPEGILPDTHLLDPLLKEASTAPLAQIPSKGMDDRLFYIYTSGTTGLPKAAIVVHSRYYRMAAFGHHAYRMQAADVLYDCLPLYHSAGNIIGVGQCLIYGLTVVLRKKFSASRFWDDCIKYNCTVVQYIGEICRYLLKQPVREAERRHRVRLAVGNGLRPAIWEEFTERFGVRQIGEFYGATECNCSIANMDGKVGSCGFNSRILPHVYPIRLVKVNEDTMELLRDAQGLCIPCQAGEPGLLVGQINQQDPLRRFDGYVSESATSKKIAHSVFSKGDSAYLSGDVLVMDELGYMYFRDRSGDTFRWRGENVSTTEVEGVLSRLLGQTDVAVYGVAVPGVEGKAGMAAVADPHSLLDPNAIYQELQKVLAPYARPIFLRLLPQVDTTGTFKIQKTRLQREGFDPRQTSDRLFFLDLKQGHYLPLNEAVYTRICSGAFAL
Chain of Long-chain fatty acid transport protein 1 (Mus musculus, UniProt Q60714) (Q60714 whole entry): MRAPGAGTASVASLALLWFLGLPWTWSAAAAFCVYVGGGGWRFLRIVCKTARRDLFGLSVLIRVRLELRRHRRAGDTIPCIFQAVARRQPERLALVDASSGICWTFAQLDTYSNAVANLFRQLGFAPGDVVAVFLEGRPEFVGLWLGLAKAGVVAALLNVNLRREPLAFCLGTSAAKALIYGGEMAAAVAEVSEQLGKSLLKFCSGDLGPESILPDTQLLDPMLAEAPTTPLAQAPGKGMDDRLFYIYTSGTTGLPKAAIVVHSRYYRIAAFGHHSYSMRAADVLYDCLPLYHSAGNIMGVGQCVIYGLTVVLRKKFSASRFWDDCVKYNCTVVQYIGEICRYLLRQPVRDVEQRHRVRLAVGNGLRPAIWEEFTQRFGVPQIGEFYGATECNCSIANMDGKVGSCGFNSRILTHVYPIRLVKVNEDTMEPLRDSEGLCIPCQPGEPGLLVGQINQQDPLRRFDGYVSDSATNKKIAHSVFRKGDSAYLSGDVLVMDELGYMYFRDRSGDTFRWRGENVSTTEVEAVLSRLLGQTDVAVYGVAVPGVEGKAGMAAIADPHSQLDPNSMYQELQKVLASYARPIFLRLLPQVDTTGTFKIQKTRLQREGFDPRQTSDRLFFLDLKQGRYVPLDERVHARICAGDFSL

For orientation: IC50 means the point on the concentration scale where inhibition reaches its midpoint. For `O=C(CN1CCN(c2cccc(F)c2)CC1)Nc1nc2c(s1)CCCC2`, the IC50 in data set [1] was above 10000 nM; in data set [2], above 1000 nM.

As a reminder, the logD is the decadic logarithm of the distribution of all forms, ionised or not, between an organic phase and buffer at a given pH. With `O=C(CN1CCN(c2ccc(F)cn2)CC1)Nc1nc2c(o1)CCCC2`, the remaining at 0.5 h in data set [3] was found to be 63%. The logD in data set [4] turned out to be 2.7. For the same compound, the IC50 in data set [1] was found to be 1700 nM; in data set [2] it was 100 nM.

As for `CCN(C(=O)CN1CCN(c2ccc(F)cn2)CC1)c1nc2c(s1)CCCC2`, the IC50 in data set [1] is above 10000 nM; in data set [2], 780 nM.

As for `O=C(CN1CCN(c2ccc(F)cc2)CC1)Nc1nc2c(o1)CCCC2`, the remaining at 0.5 h in data set [3] was found to be 53%. This compound also gave a logD in data set [4] of 3. Also, the results for the IC50 in data set [1] and in data set [2] were 5400 nM and 180 nM, respectively.

Regarding `O=C(CN1CCN(c2ccccn2)CC1)Nc1nc2c(s1)CCCC2`, the pH-dependent lipophilicity (logD) in data set [4] is 3.9. Also, the IC50 was 4900 nM in data set [1] and 200 nM in data set [2].

`O=C(CN1CCN(c2cccnc2)CC1)Nc1nc2c(s1)CCCC2` displayed a logD in data set [4] of 3.3. Also, the figures for the IC50 in data set [1] and in data set [2] were above 10000 nM and above 1000 nM, respectively.

In data set [4], `O=C(CN1CCN(c2ccc(F)cc2)CC1)Nc1nc2c(s1)CCCCC2` gave a pH-dependent lipophilicity (logD) of 5. The IC50 in data set [1] was 2000 nM; in data set [2], 120 nM.

In the case of `O=C(CN1CCN(c2ccc(F)cn2)CC1)c1cnc2ccccn12`, in data set [3], the remaining at 0.5 h amounted to 98%. In data set [4], this compound came in with a logD of 2.5. Also, the IC50 in data set [1] was determined as 290 nM; in data set [2], 130 nM.

For `O=C(CN1CCN(c2ccc(F)cn2)CC1)c1ncc2ccccn12`, the results for the IC50 in data set [1] and in data set [2] were above 10000 nM and above 1000 nM, respectively.

As for `Cc1nc(NC(=O)CN2CCN(c3ccc(F)cc3)CC2)sc1C`, the remaining at 0.5 h in data set [3] amounted to 56%. Further, the logD in data set [4] worked out at 3.7. For the same compound, the half-maximal inhibitory concentration (IC50) in data set [1] was found to be 1700 nM; in data set [2], 430 nM.

Consider `CN(C(=O)CN1CCN(c2ccc(F)cn2)CC1)c1nc2c(s1)CCCC2`, for which the remaining at 0.5 h in data set [3] turned out to be 65%. Moreover, in data set [4], the logD amounted to 3.9. In addition, the IC50 in data set [1] was found to be 620 nM; in data set [2], 41 nM.

As for `O=C(CN1CCN(c2ccc(F)cn2)CC1)c1c[nH]c2ccccc12`, the figures for the half-maximal inhibitory concentration (IC50) in data set [1] and in data set [2] were above 10000 nM and above 1000 nM, respectively.

On to `Cc1nc2n(c1C(=O)CN1CCN(c3ccc(F)cn3)CC1)CCCC2`, for which the remaining at 0.5 h in data set [3] was determined as 55%. Further, in data set [4], the logD was 2.5. Moreover, the IC50 stood at 400 nM in data set [1] and 190 nM in data set [2].

Consider `O=C(CN1CCN(c2ccc(F)cn2)CC1)c1cnn2ccccc12`, for which the remaining at 0.5 h in data set [3] turned out to be 84%. For the same compound, the logD in data set [4] is 2.5. Also, the IC50 amounted to 1100 nM in data set [1] and 330 nM in data set [2].

The compound `O=C(CN1CCN(c2ccc(F)cc2)CC1)Nc1nccs1` registered a logD in data set [4] of 2.8. Moreover, the results for the IC50 in data set [1] and in data set [2] were above 10000 nM and above 1000 nM, respectively.

In turn, `Cc1nc2ccccn2c1C(=O)CN1CCN(c2ccccc2)CC1` registered an IC50 in data set [2] of 3000 nM.

In data set [4], `O=C(CN1CCN(c2ccccc2)CC1)Nc1nc2c(s1)CCCC2` yielded a logD of 4.3. Besides, the IC50 in data set [1] amounted to 9000 nM; in data set [2], 280 nM.

Regarding `Cc1ccc(N2CCN(CC(=O)Nc3nc4c(s3)CCCC4)CC2)cc1`, the logD in data set [4] is 4.8. Further, the IC50 in data set [1] is above 10000 nM; in data set [2], 250 nM.

In turn, `O=C(CN1CCN(c2ncccn2)CC1)Nc1nc2c(s1)CCCC2` showed a logD in data set [4] of 3.7. Further, the results for the IC50 in data set [1] and in data set [2] were above 10000 nM and above 1000 nM, respectively.

Consider `O=C(CN1CCN(c2ccncc2)CC1)Nc1nc2c(s1)CCCC2`, for which the logD in data set [4] was found to be 2. Also, the IC50 in data set [1] is above 10000 nM; in data set [2] it was above 1000 nM.

In data set [4], `O=C(CN1CCN(c2ccc(F)cc2)CC1)Nc1nc2ccccc2s1` yielded a logD of 4.4. Moreover, the IC50 was above 10000 nM in data set [1] and 490 nM in data set [2].

As for `O=C(CN1CCN(c2ccc(F)cc2)CC1)Nc1nc2c(s1)CCC2`, the logD in data set [4] came out at 4. The IC50 in data set [1] was above 10000 nM; in data set [2] it was 490 nM.

`O=C(CN1CCN(c2nccs2)CC1)Nc1nc2c(s1)CCCC2`: the logD in data set [4] was 3.8. For the same compound, the IC50 is 7900 nM in data set [1] and 520 nM in data set [2].

In data set [4], `O=C(CN1CCN(C2CCCCC2)CC1)Nc1nc2c(s1)CCCC2` showed a logD of 3. In addition, the IC50 in data set [1] is above 10000 nM; in data set [2] it was above 1000 nM.

For `O=C(CN1CCN(c2ccc(F)cc2)CC1)Nc1nc2c(s1)CCCC2`, the remaining at 0.5 h in data set [3] came out at 42%. For the same compound, the logD in data set [4] is 4.5. In addition, the IC50 in data set [1] was 4000 nM; in data set [2], 77 nM.

Regarding `O=C(CN1CCN(c2ccc(F)cn2)CC1)c1coc2ccccc12`, in data set [3], the remaining at 0.5 h stood at 76%. The compound also returned a logD in data set [4] of 3.9. Also, the IC50 in data set [1] is 1900 nM; in data set [2], 470 nM.

For `O=C(CN1CCN(c2ccc(F)cn2)CC1)c1n[nH]c2ccccc12`, the logD in data set [4] came to 2.8. For the same compound, the IC50 was above 10000 nM in data set [1] and above 1000 nM in data set [2].

As to `O=C(CN1CCN(C(=O)c2ccccc2)CC1)Nc1nc2c(s1)CCCC2`, the logD in data set [4] is 2.1. Also, the IC50 in data set [1] is above 10000 nM; in data set [2], above 1000 nM.

Take `O=C(CN1CCN(c2ccc(F)cn2)CC1)c1cnc2n1CCCC2`: in data set [3], the remaining at 0.5 h turned out to be 86%. In data set [4], the logD was 2.1. Further, the IC50 in data set [1] came to 160 nM; in data set [2], 100 nM.
